Bioassay records (PubChem BioAssay)
Compounds with a hit are over-represented: about 1.7% of the library has one in this group of screens.
UCH37 DUB inh: inhibitors of human deubiquitinating enzyme UCH37; Q9Y5K5; purified proteasome/UCH37, Ub-AMC cleavage fluorescence; inhibition, % (no concentration beside the values); 330,000 compounds, 0.33% hits; AID 588478;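 active means mean inhibition over replicate wells above about 20%, limit read from the data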;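 further: 0% = compound-free wells with enzyme and 100% = wells lacking proteasome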
Target sequence (Q9Y5K5 whole entry, looked up): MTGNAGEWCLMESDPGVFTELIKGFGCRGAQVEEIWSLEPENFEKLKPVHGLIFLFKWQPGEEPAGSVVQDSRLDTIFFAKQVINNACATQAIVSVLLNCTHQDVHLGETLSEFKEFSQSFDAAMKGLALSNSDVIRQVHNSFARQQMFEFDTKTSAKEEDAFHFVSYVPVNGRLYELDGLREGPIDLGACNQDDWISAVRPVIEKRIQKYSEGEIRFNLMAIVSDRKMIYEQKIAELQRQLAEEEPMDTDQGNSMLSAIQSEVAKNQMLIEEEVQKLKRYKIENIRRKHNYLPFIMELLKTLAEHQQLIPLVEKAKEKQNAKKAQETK
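system = Proteasome-associated human UCH37 deubiquitinase | amount = 0.15 nM proteasome as dispensed | medium = pH 7.4 Tris-HCl (50 mM) with ovalbumin, ATP-MgCl2, DTT | incubation = 30 min preincubation with enzyme, 25 min cleavage at room temperature | detection = AMC fluorescence 355/460 nm | read-out basis = percent inhibition | controls = no-proteasome and no-compound wells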
Rpn11 block: blocks the human proteasome subunit Rpn11. O00487. inhibition, % at 20 µM. 360,000 compounds, 0.59% hits. human 26S proteasome, Ub4-pepOG fluorescence polarization; 20S core pre-blocked with epoxomicin;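 active means inhibition at 20 µM, scaled to each plate's controls, above about 33%, limit read from the data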
Target sequence (O00487 whole entry, looked up): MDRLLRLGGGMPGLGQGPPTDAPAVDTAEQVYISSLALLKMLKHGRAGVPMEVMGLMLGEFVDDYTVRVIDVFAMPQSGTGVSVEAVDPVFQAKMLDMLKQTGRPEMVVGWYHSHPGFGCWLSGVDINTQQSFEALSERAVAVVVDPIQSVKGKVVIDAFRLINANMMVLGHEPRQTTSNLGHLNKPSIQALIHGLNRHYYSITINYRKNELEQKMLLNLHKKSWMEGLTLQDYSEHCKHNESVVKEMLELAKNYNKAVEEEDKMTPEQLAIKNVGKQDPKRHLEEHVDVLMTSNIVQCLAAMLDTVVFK
PLC-gamma1 inh: PLC-gamma1 (human) inhibition, primary screen; P19174; purified PLC-gamma1, fluorogenic substrate, fluorescence; inhibition, % at 12.2 µM; 370,000 compounds, 0.84% hits; in the data active means inhibition above about 9.5%
PLCb3 inh: PLC-beta3 (human) inhibition, primary screen. Q01970. Purified PLC-beta3, fluorogenic substrate, fluorescence. inhibition, % at 12.2 µM. 370,000 compounds, 0.18% hits;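 further: 0% = median of compound wells on plate and 100% = full blocker control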
PLCg1 ctr: counter-screen for PLC-beta3 inhibitors: inhibitors of human PLC-gamma1 | shares compounds with PLC-gamma1 inh | purified PLC-gamma1, fluorogenic substrate, fluorescence | inhibition, % at 12.3 µM | 3,300 compounds, 3.1% hits | AID 743258; in the data active means inhibition above about 9.5%
PLCb3 confirm: confirmation of human PLC-beta3 inhibitors | shares compounds with PLC-gamma1 inh | purified PLC-beta3, fluorogenic substrate fluorescence | inhibition, % at 12.3 µM | 3,300 compounds, 1% hits | AID 743261
Starred values were filed as active, the others as inactive. Unless noted, no stated cut-off is given here; in the data, active means inhibition above about 11%; inactive means the rest.

Screening O=C(Nc1ccc(N2CCN(C(=O)c3cccs3)CC2)c(Cl)c1)c1ccco1 returned UCH37 DUB inh 1.1, Rpn11 block -0.9, PLC-gamma1 inh 14.3*, PLCb3 inh 2.7, PLCg1 ctr -4.2 and PLCb3 confirm -6.7.
`NC(=O)NN=Cc1c(Sc2nnnn2-c2ccccc2)nc2ccccn2c1=O` gave UCH37 DUB inh -3.5.
Screening O=C1/C(=C/c2ccco2)SC(=S)N1c1cccnc1 returned UCH37 DUB inh 6.4, PLC-gamma1 inh 11.9*, PLCb3 inh -17.6, PLCg1 ctr -1.0 and PLCb3 confirm -13.7.
Fc1ccc(CNCc2ccco2)cc1 was read as UCH37 DUB inh 0.5, Rpn11 block 8.3, PLC-gamma1 inh 12.2*, PLCb3 inh 0.8, PLCg1 ctr -1.1 and PLCb3 confirm -0.5.
For Cc1cc(Cl)ccc1NC(=O)Nc1c(C)n(-c2ccccc2)c(=O)n1C the results were UCH37 DUB inh -0.2, Rpn11 block 2.7, PLC-gamma1 inh 9.6*, PLCb3 inh 4.5, PLCg1 ctr -6.0 and PLCb3 confirm -5.4.
COc1ccccc1N(Cc1cc(=O)[nH]c2ccccc12)C(=O)C(C)C was read as UCH37 DUB inh -2.6, Rpn11 block -2.1, PLC-gamma1 inh -3.7 and PLCb3 inh -9.1.
O=C(CSc1nc2ccccc2[nH]1)NCCc1ccc(Cl)cc1 was read as UCH37 DUB inh 4.7, Rpn11 block -4.5, PLC-gamma1 inh 11.1*, PLCb3 inh 6.2, PLCg1 ctr -1.2 and PLCb3 confirm 1.5.
For COC(=O)c1cc(S(=O)(=O)N2CCOCC2)c(Cl)cc1N1CCOCC1 the results were UCH37 DUB inh 6.4, Rpn11 block 2.0, PLC-gamma1 inh -3.0 and PLCb3 inh 0.8.
Screening CC(=NNC(=O)c1cc(C(C)(C)C)[nH]n1)C12CC3CC(CC(C3)C1)C2 returned UCH37 DUB inh 0.1.
For O=C(CSCc1ccc(Cl)cc1)NN=Cc1c(Cl)cccc1Cl the results were UCH37 DUB inh 0.7.
`Cc1cc(C)c(NC(=O)Nc2ccccc2)c(Cl)c1` gave UCH37 DUB inh 4.8, Rpn11 block 13.2, PLC-gamma1 inh 6.8, PLCb3 inh 13.4*, PLCg1 ctr -6.1 and PLCb3 confirm -0.5.
`CCOC(=O)C(Sc1nn(C)c(=S)s1)C(C)=O` (stereo not drawn) gave UCH37 DUB inh 6.8, Rpn11 block 2.4, PLC-gamma1 inh 3.0, PLCb3 inh 10.9*, PLCg1 ctr 5.9 and PLCb3 confirm 2.3.
Screening O=C(Nc1ccc(Cl)cc1)c1ccc(CN2CCc3ccccc3C2)cc1 returned UCH37 DUB inh 6.6, Rpn11 block -1.1, PLC-gamma1 inh 12.8*, PLCb3 inh -5.2, PLCg1 ctr 0.4 and PLCb3 confirm 0.8.
For Cc1nn(-c2ccccc2)nc1-c1nnc(-c2ccc(C(F)(F)F)cc2)o1 the results were UCH37 DUB inh -6.1, Rpn11 block 6.9, PLC-gamma1 inh 0.6 and PLCb3 inh -9.3.
Screening CC(=O)COc1ccc2c(-c3ccccc3)cc(=O)oc2c1C returned UCH37 DUB inh -2.0, Rpn11 block -0.1, PLC-gamma1 inh -23.0 and PLCb3 inh -34.3.
For CCS(=O)(=O)c1nc(S(=O)(=O)c2ccc(C)cc2)c(N2CCN(C)CC2)s1 the results were UCH37 DUB inh 4.2, Rpn11 block -1.8, PLC-gamma1 inh 9.8*, PLCb3 inh -4.7, PLCg1 ctr -0.2 and PLCb3 confirm -0.8.
CCOC(=O)CC1(C)Oc2ccccc2N1S(=O)(=O)c1ccc(C)cc1 (stereo not drawn) was read as PLC-gamma1 inh 9.8*, PLCb3 inh 3.8, PLCg1 ctr -1.4 and PLCb3 confirm -4.5.
`COc1ccc(-c2nc(N)nc(C(F)(F)F)c2-c2csc(C)n2)c(O)c1` gave UCH37 DUB inh 5.4, Rpn11 block -2.7, PLC-gamma1 inh 11.1*, PLCb3 inh -5.9, PLCg1 ctr -4.5 and PLCb3 confirm -6.0.
COc1cccc(C=NNC(=O)CNC(=O)c2ccc(S(=O)(=O)N3CCOCC3)cc2)c1OC was read as UCH37 DUB inh -2.2.
Screening Cc1ccc(-c2cn(-c3ccccc3)c3[n+]2CCCS3)cc1 returned UCH37 DUB inh 4.2, Rpn11 block -6.5, PLC-gamma1 inh -1.8 and PLCb3 inh -3.0.
`Cc1ccc(N2C(=O)CC3(CCCC3)CC2=O)cc1` gave UCH37 DUB inh 5.8, Rpn11 block -0.4, PLC-gamma1 inh 9.0, PLCb3 inh 10.9*, PLCg1 ctr 1.4 and PLCb3 confirm 2.2.
Screening CC(C)CNC(=O)CSc1n[nH]c(=O)n1CCc1ccccc1 returned UCH37 DUB inh 4.7, Rpn11 block -4.6, PLC-gamma1 inh 13.3*, PLCb3 inh -2.0, PLCg1 ctr -1.5 and PLCb3 confirm -2.4.
`O=C(O)C1Nc2c(O)cccc2C2C=CCC12` (stereo not drawn) gave UCH37 DUB inh 6.8, PLC-gamma1 inh 18.5*, PLCb3 inh 6.8, PLCg1 ctr -3.1 and PLCb3 confirm -6.7.
For O=C1NC(c2ccccc2)=NC1(NS(=O)(=O)c1ccccc1)C(F)(F)F (stereo not drawn) the results were UCH37 DUB inh 1.1, Rpn11 block 2.0, PLC-gamma1 inh 3.4, PLCb3 inh 11.1*, PLCg1 ctr -1.8 and PLCb3 confirm 1.3.
Screening O=C(c1cnc(-c2ccccc2)s1)c1ccc(Cl)cc1Cl returned UCH37 DUB inh 4.3, Rpn11 block -5.7, PLC-gamma1 inh 9.7*, PLCb3 inh 1.7, PLCg1 ctr -2.2 and PLCb3 confirm -1.9.
For O=C(CN1CCCc2ccccc21)NN=Cc1ccc(F)cc1F the results were UCH37 DUB inh 0.5.
CCCNC(=O)CSc1n[nH]c(=O)n1CCc1ccccc1 was read as UCH37 DUB inh 2.4, Rpn11 block 11.2, PLC-gamma1 inh 0.2 and PLCb3 inh -3.3.
Screening CCc1cc2c(nc1CC)CCN(CCC(C)=NOC[C@H]1O[C@H](c3ccccc3)C=C[C@@H]1Oc1ccc(OC)cc1)C2 returned UCH37 DUB inh 0.8.
CCN(CC)c1ccc(C(=O)NN=C(C)c2cccc(OC)c2)cc1 was read as UCH37 DUB inh 6.2.
For COc1ccc(CC(=O)NCC2CCCN(Cc3cccc(C(F)(F)F)c3)C2)cc1 (stereo not drawn) the results were UCH37 DUB inh 4.2, Rpn11 block 0.1, PLC-gamma1 inh 10.6*, PLCb3 inh -2.7, PLCg1 ctr -7.0 and PLCb3 confirm -0.1.
